According to ChEMBL document CHEMBL1153436, “2-Pyridyl P1'-substituted symmetry-based human immunodeficiency virus protease inhibitors (A-792611 and A-790742) with potential for convenient dosing and reduced side effects” (J Med Chem, 2009):
Blank lines part the entries; values can stand above or below the compound they belong to.

Columns and labels:
[1] = AUC in dog at 2.5 mg/kg; assay type: ADME, organism-based, Canis lupus familiaris; design: dose 2.5 mg/kg; settings: plasma
Method in brief: (§1)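 Male and female beagle dogs (n = 3) given oral gavage doses formulated as 5 mg/mL solutions in 5% dextrose with 20% ethanol, 30% propylene glycol and methanesulfonic acid, alone or with RTV (2.5 or 5 mg/kg). Plasma was taken at 12 time points over 12 h, extracted with ethyl acetate/hexane and analysed by reversed-phase HPLC with internal standard. AUC in µg·h/mL; Cmax and C12h in µg/mL.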

[2] = AUC in dog at 5 mg/kg, po; assay type: ADME, organism-based, Canis lupus familiaris; design: dose 5 mg/kg, route oral; settings: plasma; method in brief: as §1
[3] = AUC in dog at 5 mg/kg, po coadministered with 2.5 mg/kg ritonavir; assay type: ADME, organism-based, Canis lupus familiaris; settings: plasma; method in brief: as §1
[4] = Concentration of drug after 12 hrs in dog at 5 mg/kg, po coadministered with 5 mg/kg ritonavir; assay type: ADME, organism-based, Canis lupus familiaris; settings: in vivo, read-out: Drug uptake; method in brief: as §1
Cytochrome P450 2C19 = Cytochrome P450 2C19 (Homo sapiens, UniProt P33261); test: Inhibition of CYP2C19 assessed as S-mephenytion hydroxylation; assay type: ADME
Chain of Cytochrome P450 2C19 (P33261 whole entry): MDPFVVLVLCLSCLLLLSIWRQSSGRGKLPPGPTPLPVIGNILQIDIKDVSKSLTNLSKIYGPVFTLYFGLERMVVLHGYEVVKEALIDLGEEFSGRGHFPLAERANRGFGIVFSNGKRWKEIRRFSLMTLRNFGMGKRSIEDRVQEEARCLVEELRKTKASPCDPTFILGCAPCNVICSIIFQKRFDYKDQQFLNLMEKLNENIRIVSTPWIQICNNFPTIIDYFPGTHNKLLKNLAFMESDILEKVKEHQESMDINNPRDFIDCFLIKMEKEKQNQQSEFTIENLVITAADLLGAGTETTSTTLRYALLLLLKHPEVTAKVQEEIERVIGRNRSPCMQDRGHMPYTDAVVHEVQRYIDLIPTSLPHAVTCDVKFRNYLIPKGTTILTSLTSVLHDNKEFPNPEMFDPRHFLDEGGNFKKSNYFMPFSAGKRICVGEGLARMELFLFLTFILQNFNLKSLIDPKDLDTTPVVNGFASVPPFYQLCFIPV
Method in brief: (§2)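 CYP inhibition in vitro, with probe reactions of phenacetin O-deethylation (CYP1A2), tolbutamide hydroxylation (CYP2C9), S-mephenytoin hydroxylation (CYP2C19) and dextromethorphan O-demethylation (CYP2D6). Reported as IC50 in µM.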

[5] = system: Human immunodeficiency virus 1; test: Antiviral activity against HIV1 bearing protease gene with A17 mutation infected in human MT4 cells after 5 days by MTT assay; assay type: functional, organism-based; settings: Human immunodeficiency virus 1, MT4, 120 h
Method in brief: (§3)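 HIV-1 A17 mutant clone carrying protease mutations L10F, V32I, M46I, I47V, Q58E and I84V, generated by in vitro serial passage under LPV/RTV. EC50 was determined in MT-4 cells. Wild-type reference strain was HIV-1 pNL4-3.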

Rattus norvegicus [6] = test: Toxicity in Gunn rat assessed as unconjugated-bilirubin level at 125 mg/kg coadministered with ritonavir measured on day 2; settings: in vivo
[7] = system: Human immunodeficiency virus 1; test: Antiviral activity against wild-type HIV1 pNL4-3 infected in human MT4 cells after 5 days by MTT assay; assay type: functional, organism-based; settings: Human immunodeficiency virus 1, MT4, 120 h
[8] = Cmax in dog at 5 mg/kg, po coadministered with 2.5 mg/kg ritonavir; assay type: ADME, organism-based, Canis lupus familiaris; design: dose 5 mg/kg, route oral; settings: in vivo; method in brief: as §1
Cytochrome P450 1A2 = biological target: T1, Cytochrome P450 1A2 (Homo sapiens, UniProt P05177); test: Inhibition of CYP1A2 assessed as phenacetin O-deethylation; assay type: ADME; method in brief: as §2
T1 sequence (P05177 whole entry): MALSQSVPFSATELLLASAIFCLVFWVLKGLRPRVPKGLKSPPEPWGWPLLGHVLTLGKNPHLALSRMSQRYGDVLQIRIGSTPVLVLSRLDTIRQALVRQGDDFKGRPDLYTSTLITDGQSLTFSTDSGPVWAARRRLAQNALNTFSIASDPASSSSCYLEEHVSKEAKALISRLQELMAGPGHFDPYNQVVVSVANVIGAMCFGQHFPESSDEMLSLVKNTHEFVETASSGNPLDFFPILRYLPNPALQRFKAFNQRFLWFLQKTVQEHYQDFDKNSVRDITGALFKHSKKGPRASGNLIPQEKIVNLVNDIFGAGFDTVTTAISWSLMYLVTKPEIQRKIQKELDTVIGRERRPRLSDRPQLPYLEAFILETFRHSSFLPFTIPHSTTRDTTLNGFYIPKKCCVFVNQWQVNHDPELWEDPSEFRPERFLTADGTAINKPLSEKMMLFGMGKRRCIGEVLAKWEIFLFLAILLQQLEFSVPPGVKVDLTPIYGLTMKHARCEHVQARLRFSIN

Cytochrome P450 3A4 = Cytochrome P450 3A4 (Homo sapiens, UniProt P08684); test: Inhibition of CYP3A4 assessed as midazolam 1'- hydroxylation; assay type: ADME
Chain of Cytochrome P450 3A4 (P08684 whole entry): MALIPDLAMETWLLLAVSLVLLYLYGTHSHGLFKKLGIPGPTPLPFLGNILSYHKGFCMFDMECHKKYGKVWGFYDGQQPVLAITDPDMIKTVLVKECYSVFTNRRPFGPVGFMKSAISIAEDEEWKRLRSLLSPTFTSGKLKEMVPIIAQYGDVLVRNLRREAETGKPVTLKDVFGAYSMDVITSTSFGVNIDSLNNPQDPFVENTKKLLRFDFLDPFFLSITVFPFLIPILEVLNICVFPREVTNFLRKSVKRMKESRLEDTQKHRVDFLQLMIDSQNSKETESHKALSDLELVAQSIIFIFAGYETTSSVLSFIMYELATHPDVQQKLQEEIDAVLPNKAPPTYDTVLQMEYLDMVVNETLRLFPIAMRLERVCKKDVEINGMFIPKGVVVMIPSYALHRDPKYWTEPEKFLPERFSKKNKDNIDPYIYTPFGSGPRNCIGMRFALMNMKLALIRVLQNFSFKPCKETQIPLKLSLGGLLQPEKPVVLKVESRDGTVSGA
Method in brief: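 CYP3A4 inhibition was measured as midazolam 1′-hydroxylation and expressed as Ki in nM.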

[9] = Clearance in Sprague-Dawley rat at 5 mg/kg, iv; assay type: ADME, organism-based; design: dose 5 mg/kg, route intravenous; settings: in vivo
Method in brief: (§4)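 Male Sprague-Dawley-derived rats (n = 3) dosed iv or by oral gavage with 5 mg/mL solutions in 5% dextrose containing 20% ethanol, 30% propylene glycol and methanesulfonic acid equivalents. Plasma was sampled at 10 time points over 8 h, extracted into ethyl acetate/hexane and analysed by reversed-phase HPLC with internal standard. AUC in µg·h/mL.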

[10] = system: Human immunodeficiency virus 1; test: Fold resistance, ratio of EC50 for HIV1 bearing protease gene with A17 mutation to EC50 for wild-type HIV1 pNL4-3; assay type: functional; method in brief: as §3
Cytochrome P450 2C9 = Cytochrome P450 2C9 (Homo sapiens, UniProt P11712); test: Inhibition of CYP2C9 assessed as Tolbutamide hydroxylation; assay type: ADME; method in brief: as §2
Chain of Cytochrome P450 2C9 (P11712 whole entry): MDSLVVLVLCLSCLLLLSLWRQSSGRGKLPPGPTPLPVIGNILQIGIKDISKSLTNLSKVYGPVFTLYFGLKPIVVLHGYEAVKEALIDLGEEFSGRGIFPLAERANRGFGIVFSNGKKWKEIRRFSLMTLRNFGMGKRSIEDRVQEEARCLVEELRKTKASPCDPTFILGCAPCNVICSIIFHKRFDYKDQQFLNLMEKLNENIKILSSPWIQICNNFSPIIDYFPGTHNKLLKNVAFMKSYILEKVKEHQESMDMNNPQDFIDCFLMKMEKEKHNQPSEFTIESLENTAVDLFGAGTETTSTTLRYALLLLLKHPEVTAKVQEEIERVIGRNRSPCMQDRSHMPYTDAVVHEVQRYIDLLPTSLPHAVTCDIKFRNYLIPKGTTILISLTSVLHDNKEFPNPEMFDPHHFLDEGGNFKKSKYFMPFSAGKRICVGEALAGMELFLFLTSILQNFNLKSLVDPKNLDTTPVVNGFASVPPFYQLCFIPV

[11] = AUC in dog at 5 mg/kg, po coadministered with 5 mg/kg ritonavir; assay type: ADME, organism-based, Canis lupus familiaris; settings: plasma; method in brief: as §1
[12] = Half life in Sprague-Dawley rat at 5 mg/kg, iv; assay type: ADME, organism-based; design: dose 5 mg/kg, route intravenous; settings: in vivo; method in brief: as §4
Serum [13] = test: Drug level in Gunn rat serum at 125 mg/kg coadministered with ritonavir measured on day 2; assay type: ADME, organism-based; design: dose 125 mg/kg; settings: in vivo
Method in brief: (§5)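 Gunn rats (n = 8-10 per arm) dosed orally with compound in 5% ethanol/95% propylene glycol with p-toluenesulfonic acid, together with 50 mg/kg RTV. Plasma was sampled 4 h after the first and second doses. Drug was measured by HPLC and bilirubin […]. Change in bilirubin (mg/dL) reported as mean with SD.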

[14] = Cmax in dog at 5 mg/kg, po coadministered with 5 mg/kg ritonavir; assay type: ADME, organism-based, Canis lupus familiaris; design: dose 5 mg/kg, route oral; settings: in vivo; method in brief: as §1
[15] = Inhibition of human pepsin
[16] = Cmax in dog at 5 mg/kg, po; assay type: ADME, organism-based, Canis lupus familiaris; design: dose 5 mg/kg, route oral; settings: in vivo; method in brief: as §1
[17] = Oral bioavailability in Sprague-Dawley rat at 5 mg/kg; assay type: ADME, organism-based; settings: in vivo; method in brief: as §4
Cytochrome P450 2D6 = Cytochrome P450 2D6 (Homo sapiens, UniProt P10635); test: Inhibition of CYP2D6 assessed as dextromethorphan O-demethylation; assay type: ADME; method in brief: as §2
Chain of Cytochrome P450 2D6 (P10635 whole entry): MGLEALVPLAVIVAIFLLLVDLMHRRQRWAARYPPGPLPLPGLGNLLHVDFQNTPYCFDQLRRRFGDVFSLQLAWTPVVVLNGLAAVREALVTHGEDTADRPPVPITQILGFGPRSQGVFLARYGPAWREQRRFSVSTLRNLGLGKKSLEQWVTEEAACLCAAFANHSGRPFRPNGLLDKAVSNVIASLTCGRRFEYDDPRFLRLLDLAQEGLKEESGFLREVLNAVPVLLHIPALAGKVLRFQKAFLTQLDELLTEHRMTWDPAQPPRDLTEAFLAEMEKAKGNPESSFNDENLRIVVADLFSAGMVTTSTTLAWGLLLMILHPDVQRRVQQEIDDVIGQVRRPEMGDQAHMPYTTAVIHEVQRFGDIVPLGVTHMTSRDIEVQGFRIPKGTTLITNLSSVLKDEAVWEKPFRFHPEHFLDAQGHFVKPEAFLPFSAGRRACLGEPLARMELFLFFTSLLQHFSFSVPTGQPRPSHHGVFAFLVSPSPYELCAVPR

[18] = AUC in Sprague-Dawley rat at 5 mg/kg, po in presence of ritonavir; assay type: ADME, organism-based; design: dose 5 mg/kg, route oral; settings: plasma; method in brief: as §4
[19] = AUC in Sprague-Dawley rat at 5 mg/kg, po; assay type: ADME, organism-based; design: dose 5 mg/kg, route oral; settings: plasma; method in brief: as §4
[20] = system: Human immunodeficiency virus 1; test: Antiviral activity against HIV1 bearing protease gene with B26 mutation infected in human MT4 cells after 5 days by MTT assay; assay type: functional, organism-based; settings: Human immunodeficiency virus 1, MT4, 120 h
[21] = Solubility at pH 7.4; assay type: physicochemical; settings: buffer
Method in brief: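 Solubility measured in µg/mL at pH 7.4 and 25 °C.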

[22] = Concentration of drug after 12 hrs in dog at 5 mg/kg, po coadministered with 2.5 mg/kg ritonavir; assay type: ADME, organism-based, Canis lupus familiaris; settings: in vivo, read-out: Drug uptake; method in brief: as §1
Renin = biological target: T2, Renin (Homo sapiens, UniProt P00797); test: Inhibition of renin
T2 sequence (P00797 whole entry): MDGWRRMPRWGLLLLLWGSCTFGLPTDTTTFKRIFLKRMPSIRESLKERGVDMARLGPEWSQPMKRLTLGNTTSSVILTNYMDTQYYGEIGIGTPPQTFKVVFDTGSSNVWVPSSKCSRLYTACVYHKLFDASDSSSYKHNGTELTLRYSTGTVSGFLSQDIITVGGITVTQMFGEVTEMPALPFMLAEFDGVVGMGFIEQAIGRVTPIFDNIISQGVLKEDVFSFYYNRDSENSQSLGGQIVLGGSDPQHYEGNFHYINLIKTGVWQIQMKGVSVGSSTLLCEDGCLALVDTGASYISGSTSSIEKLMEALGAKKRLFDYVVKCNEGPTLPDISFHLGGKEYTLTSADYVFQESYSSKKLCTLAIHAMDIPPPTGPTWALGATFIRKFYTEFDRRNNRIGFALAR

Rattus norvegicus [23] = test: Toxicity in Gunn rat assessed as unconjugated-bilirubin level at 125 mg/kg coadministered with ritonavir measured on day 1; assay type: organism-based; design: dose 125 mg/kg; settings: in vivo; method in brief: as §5
[24] = system: Human immunodeficiency virus 1; test: Antiviral activity against wild-type HIV1 pNL4-3 infected in human MT4 cells after 5 days by MTT assay in presence of 50% human serum; assay type: functional, organism-based; settings: Human immunodeficiency virus 1, MT4, 120 h
Serum [25] = test: Drug level in Gunn rat serum at 125 mg/kg coadministered with ritonavir measured on day 1; assay type: ADME, organism-based; design: dose 125 mg/kg; settings: in vivo; method in brief: as §5
Cathepsin D = Cathepsin D (Homo sapiens, UniProt P07339); test: Inhibition of cathepsin D
Chain of Cathepsin D (P07339 65-162 limits assumed): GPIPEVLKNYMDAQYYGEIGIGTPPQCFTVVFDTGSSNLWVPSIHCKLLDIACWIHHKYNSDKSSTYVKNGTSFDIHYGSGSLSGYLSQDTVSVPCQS
Chain of Cathepsin D (P07339 169-412 limits assumed): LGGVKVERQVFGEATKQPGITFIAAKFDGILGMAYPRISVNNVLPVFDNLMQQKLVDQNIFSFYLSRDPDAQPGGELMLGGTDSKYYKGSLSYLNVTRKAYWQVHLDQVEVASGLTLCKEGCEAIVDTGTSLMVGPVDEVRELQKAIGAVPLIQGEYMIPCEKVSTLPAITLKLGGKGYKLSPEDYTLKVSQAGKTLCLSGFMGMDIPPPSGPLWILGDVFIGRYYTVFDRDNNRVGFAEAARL

[26] = Inhibition of HIV protease; design: species or system Human immunodeficiency virus
[27] = system: Human immunodeficiency virus 1; test: Antiviral activity against HIV1 bearing protease gene with P25 mutation infected in human MT4 cells after 5 days by MTT assay; assay type: functional, organism-based; settings: Human immunodeficiency virus 1, MT4, 120 h
[28] = Protein binding in human plasma by equilibrium dialysis; assay type: ADME, cell-free; settings: read-out: PB (converted)
Method in brief: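 Percentage bound in human plasma, determined by equilibrium dialysis.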

- AUC [1]: 1560 ng·h/mL
- AUC [2]: 8800 ng·h/mL
Compound: CC(C)c1nc(CN(C)C(=O)N[C@H](C(=O)N[C@@H](Cc2ccccc2)C[C@H](O)[C@H](Cc2ccccc2)NC(=O)OCc2cncs2)C(C)C)cs1 [RITONAVIR]

Compound: COC(=O)N[C@H](C(=O)N[C@@H](Cc1ccc(-c2ccccn2)cc1)C[C@H](O)[C@H](Cc1ccccc1)NC(=O)[C@@H](N1CCN(Cc2ccccc2)C1=O)C(C)(C)C)C(C)(C)C
- AUC [3]: 19000 ng·h/mL
- concentration at 12 h [4]: 924 ng/mL
- IC50 (Cytochrome P450 2C19): > 10000 nM
- EC50 [5]: 22 nM
- Activity (Rattus norvegicus [6]): 0.133 mg/dL
- EC50 [7]: 2 nM
- Cmax [8]: 3910 ng/mL
- IC50 (Cytochrome P450 1A2): > 10000 nM
- Ki (Cytochrome P450 3A4): 18 nM
- clearance [9]: 19.2 mL/min/kg
- Ratio EC50 [10]: 11
- IC50 (Cytochrome P450 2C9): > 10000 nM
- AUC [11]: 41900 ng·h/mL
- half-life [12]: 1 h
- Drug uptake (Serum [13]): 5.33 µg/mL
- Cmax [14]: 5890 ng/mL
- Ki [15]: 177000 nM
- Cmax [16]: 170 ng/mL
- bioavailability [17]: 3.4%
- IC50 (Cytochrome P450 2D6): > 10000 nM
- AUC [18]: 3500 ng·h/mL
- AUC [19]: 150 ng·h/mL
- EC50 [20]: 140 nM
- solubility [21]: < 0.15 µg/mL
- concentration at 12 h [22]: 68 ng/mL
- Ki (Renin): > 4000 nM
- Activity (Rattus norvegicus [23]): 0.144 mg/dL
- EC50 [24]: 12 nM
- Drug uptake (Serum [25]): 2.45 µg/mL
- AUC [2]: 210 ng·h/mL
- Ki (Cathepsin D): 4300 nM
- Ki [26]: 0.015 nM
- EC50 [27]: 103 nM
- fraction unbound [28]: 0.0034
